In publication PMC11522000 (Nature Microbiology, 2024):

What was measured:
[1] = Plasma protein binding; assay type: in vitro ADME; details: rat
[2] = Hepatocytes metabolic stability; assay type: in vitro ADME; details: rat
Outline: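 Test compound was incubated with liver microsomes or hepatocytes of each species, and parent depletion was quantified by LC-MS/MS. From this, in vitro half-life and intrinsic clearance were derived, along with predicted metabolic clearance and hepatic extraction ratio.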

[3] = tested on: TK6 cells; test: In vitro micronucleus test in TK6 cells; assay type: cell-based
[4] = Stability in intestinal S9 fraction; assay type: in vitro ADME; details: human
Outline: (§1)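 Test compound added to intestinal S9 fraction of each species to start the reaction. Incubated in a shaking water bath at 37 °C, with samples taken at sequential timepoints. Samples quenched with ice-cold acetonitrile and analysed by LC-MS/MS. Half-life calculated from the rate of parent compound depletion.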

[5] = tested on: C. parvum; test: Washout assay, nanoluciferase-expressing C. parvum; assay type: cell-based, Cryptosporidium parvum; details: exposure 2–6 h post infection
Outline: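 HCT-8 cells were grown to ~90% confluence, then infected with 400 nanoluciferase-expressing oocysts per well. Before infection, oocysts were primed for excystation with 10 mM HCl in water (10 min, 37 °C), then 2 mM sodium taurocholate in DPBS with Ca/Mg (10 min, 16 °C). Luminescence was read over time. RLU taken soon after infection served as day 0 and was used to normalize each timepoint.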

[6] = tested on: C. parvum; test: Neonatal calf efficacy study; assay type: in vivo, neonatal calves
Outline: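 Infected neonatal calves received test compound orally by dosing syringe every 12 h for 7 days at 10 mg/kg birth weight, at least 2 h after feeding. Controls were vehicle-treated calves. The negative-control calf was sham-challenged so staff stayed blinded during dosing, clinical scoring of faecal consistency and faecal qPCR for oocysts.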

[7] = Plasma stability; assay type: in vitro ADME; details: dog
Outline: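 Test compound was added to plasma and incubated at 37 °C in a shaking water bath, with samples taken at sequential timepoints. Samples were quenched with ice-cold acetonitrile and analysed by LC-MS/MS, and half-life was calculated from the depletion rate.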

[8] = tested on: liver and duodenum; test: In vivo rat Comet assay; details: up to 2000 mg/kg/day
Outline: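 Liver and duodenum were sampled near Tmax after the second dose for the Comet assay.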

[9] = 2 weeks GLP rat toxicology study with toxicokinetics; assay type: in vivo; details: both, Wistar; for AUC(0-t): AUC0-8, rat
Outline: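 Male and female Wistar rats were about 7–8 weeks old at receipt and 9–10 weeks old at the start of dosing. They were dosed for 2 weeks at 50, 250 and 1000 mg/kg/day, with toxicokinetic plasma sampling.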

[10] = In vivo pharmacokinetic analysis; parameters: species or system mouse
Outline: (§2)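 Animals were male C57BL/6 mice (8–10 weeks), Wistar rats (8–10 weeks) and beagle dogs (12–14 weeks). Each received oral and i.v. doses, with plasma sampling for PK parameters.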

[11] = tested on: MDR-transfected MDCK cells; test: MDCK MDR1 permeability and efflux; assay type: in vitro ADME; details: MDCK MDR1, basolateral to apical
[12] = Stability in intestinal S9 fraction; assay type: in vitro ADME; details: rat
Outline: as §1

[13] = In vivo pharmacokinetic analysis; details: male, Beagle, dog, plasma
Outline: as §2

[14] = Cytotoxicity assay; assay type: cell-based, human; details: human, HepG2 cells (ATCC CRL-10741), HepG2 CC50, 96 h
[15] = 2 weeks GLP dog toxicology study with toxicokinetics; assay type: in vivo; details: for AUC(0-t): AUC0-8, dog
[16] = Stability in intestinal S9 fraction; assay type: in vitro ADME, calf; details: bovine
Outline: as §1

[17] = tested on: C. parvum; test: Time-kill assay, nanoluciferase-expressing C. parvum; assay type: cell-based, Cryptosporidium parvum
[18] = target: hCav1.2 (Homo sapiens, UniProt Q13936); test: Patch clamp Cav1.2 Quattro; assay type: cell-based
Outline: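 Each channel was stably expressed in HEK293 cells and tested by patch clamp with a 7-point concentration-response.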

[19] = Lipophilicity; assay type: physicochemical
[20] = target: ATM (Homo sapiens, UniProt Q13315); test: Kinase assay panel; assay type: biochemical
Sequence of ATM (Q13315 whole entry): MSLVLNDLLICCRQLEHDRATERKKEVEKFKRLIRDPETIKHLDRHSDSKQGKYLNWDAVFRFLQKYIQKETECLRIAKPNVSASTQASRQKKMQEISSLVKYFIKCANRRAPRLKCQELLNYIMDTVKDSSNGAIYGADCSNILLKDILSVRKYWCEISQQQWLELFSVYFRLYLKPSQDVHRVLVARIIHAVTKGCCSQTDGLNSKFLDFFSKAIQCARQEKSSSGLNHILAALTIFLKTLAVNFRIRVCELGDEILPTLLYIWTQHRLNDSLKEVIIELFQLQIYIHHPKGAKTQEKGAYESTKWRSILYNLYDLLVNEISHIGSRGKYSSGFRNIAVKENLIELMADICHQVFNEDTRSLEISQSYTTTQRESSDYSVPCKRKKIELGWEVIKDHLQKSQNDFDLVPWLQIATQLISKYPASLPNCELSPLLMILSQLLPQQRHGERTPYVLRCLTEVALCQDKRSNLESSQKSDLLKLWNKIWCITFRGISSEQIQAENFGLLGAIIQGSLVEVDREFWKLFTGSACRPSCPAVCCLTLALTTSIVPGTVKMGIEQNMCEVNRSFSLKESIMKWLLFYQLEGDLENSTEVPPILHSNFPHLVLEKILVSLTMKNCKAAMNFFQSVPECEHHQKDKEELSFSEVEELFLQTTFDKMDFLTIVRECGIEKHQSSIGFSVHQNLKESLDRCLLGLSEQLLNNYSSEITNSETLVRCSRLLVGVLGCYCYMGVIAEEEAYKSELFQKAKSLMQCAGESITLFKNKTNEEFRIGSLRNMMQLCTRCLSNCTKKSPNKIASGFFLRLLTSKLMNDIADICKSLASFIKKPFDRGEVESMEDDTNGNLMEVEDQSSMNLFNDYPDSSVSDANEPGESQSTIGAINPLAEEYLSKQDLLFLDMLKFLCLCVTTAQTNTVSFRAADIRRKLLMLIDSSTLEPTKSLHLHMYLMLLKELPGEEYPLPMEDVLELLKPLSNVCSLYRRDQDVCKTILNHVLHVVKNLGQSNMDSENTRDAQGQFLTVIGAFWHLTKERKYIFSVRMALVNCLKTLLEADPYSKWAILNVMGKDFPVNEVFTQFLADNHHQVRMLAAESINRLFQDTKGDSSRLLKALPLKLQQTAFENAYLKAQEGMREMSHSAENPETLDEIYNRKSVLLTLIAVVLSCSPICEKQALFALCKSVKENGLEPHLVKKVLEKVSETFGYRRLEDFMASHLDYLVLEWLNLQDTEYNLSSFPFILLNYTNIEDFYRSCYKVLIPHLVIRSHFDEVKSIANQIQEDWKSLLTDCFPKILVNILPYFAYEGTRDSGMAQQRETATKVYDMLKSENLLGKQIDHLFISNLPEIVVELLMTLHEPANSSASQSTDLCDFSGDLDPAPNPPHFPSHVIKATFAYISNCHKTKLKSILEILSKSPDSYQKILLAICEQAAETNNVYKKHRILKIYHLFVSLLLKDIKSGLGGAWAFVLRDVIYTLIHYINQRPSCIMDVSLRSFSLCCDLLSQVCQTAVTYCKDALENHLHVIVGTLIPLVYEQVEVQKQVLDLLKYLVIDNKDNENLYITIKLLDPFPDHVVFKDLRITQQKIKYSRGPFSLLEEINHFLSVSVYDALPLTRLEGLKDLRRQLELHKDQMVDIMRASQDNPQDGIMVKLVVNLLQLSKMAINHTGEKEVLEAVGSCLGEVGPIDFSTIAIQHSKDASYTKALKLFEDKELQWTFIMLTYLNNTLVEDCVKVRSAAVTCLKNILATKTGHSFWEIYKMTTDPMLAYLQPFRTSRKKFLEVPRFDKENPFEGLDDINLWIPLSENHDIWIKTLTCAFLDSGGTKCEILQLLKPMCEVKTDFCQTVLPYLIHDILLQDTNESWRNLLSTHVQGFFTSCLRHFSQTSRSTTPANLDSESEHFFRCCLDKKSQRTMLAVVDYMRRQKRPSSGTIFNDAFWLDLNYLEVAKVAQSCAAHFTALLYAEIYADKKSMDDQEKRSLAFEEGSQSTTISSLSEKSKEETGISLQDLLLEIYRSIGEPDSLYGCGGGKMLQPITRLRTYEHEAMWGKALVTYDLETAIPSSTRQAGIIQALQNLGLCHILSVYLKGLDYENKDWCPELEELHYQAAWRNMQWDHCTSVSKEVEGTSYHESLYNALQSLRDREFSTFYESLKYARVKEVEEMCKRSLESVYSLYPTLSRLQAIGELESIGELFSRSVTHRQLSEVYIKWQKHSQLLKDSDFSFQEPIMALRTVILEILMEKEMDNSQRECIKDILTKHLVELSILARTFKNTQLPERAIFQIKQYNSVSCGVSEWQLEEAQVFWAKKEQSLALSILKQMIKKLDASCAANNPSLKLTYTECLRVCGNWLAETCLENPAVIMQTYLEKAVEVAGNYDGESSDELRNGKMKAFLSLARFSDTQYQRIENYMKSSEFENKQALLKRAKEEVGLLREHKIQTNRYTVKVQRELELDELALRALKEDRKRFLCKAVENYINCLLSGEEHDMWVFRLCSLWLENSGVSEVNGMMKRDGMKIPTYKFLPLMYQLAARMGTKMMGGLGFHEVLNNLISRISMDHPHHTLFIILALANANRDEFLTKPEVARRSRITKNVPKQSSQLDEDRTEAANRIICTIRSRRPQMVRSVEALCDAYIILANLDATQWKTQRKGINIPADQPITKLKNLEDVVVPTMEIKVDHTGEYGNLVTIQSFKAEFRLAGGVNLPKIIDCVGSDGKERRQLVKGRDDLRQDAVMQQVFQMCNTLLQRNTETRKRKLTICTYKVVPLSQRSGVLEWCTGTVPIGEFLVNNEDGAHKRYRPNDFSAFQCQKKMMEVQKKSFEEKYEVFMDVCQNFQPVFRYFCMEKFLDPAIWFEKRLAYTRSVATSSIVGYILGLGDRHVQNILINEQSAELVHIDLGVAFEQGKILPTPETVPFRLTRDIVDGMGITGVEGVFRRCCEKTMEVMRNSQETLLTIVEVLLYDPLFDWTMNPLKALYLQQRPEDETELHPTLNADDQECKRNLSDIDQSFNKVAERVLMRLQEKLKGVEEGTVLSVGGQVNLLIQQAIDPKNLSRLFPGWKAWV

[21] = Stability in intestinal S9 fraction; assay type: in vitro ADME; details: dog
Outline: as §1

[22] = In vivo pharmacokinetic analysis; parameters: species or system rat; details: portal vein cannulated rats, oral
[23] = plasma, po, 1000 mg/kg/day, EDI048 1000 mg/kg/day, day 1
[24] = plasma, po, 1000 mg/kg/day, EDI048 1000 mg/kg/day, day 14
[25] = male, C57BL/6, mouse, plasma, iv, 1 mg/kg
[26] = male, C57BL/6, mouse, plasma, po, 10 mg/kg

## CN(C(=O)c1ccn2ncc(-c3ccc(C(N)=O)cc3)c2c1)c1ccc(C#N)cn1 [KDU731, 3–(4-carbamoylphenyl)-N-(5-cyanopyridin-2-yl)-N-methylpyrazolo [1,5-a]pyridine-5-carboxamide, reference compound]
[1]
  % Plasma protein binding: 87.7%
[2]
  Hepatocytes ER: 36%
[2]; hepatocytes
  hepatocyte CLint: 6.9 µL/min/1e6 cells
[3]
  In vitro TK6 Micronucleus (MN) test: Negative

## CNC(=O)c1ccc(-c2cnn3ccc(C(=O)N(C)c4ccc(Cl)c(C(=O)OC)c4)cc23)cc1 [EDI048, methyl 2-chloro-5-(N-methyl-3-(4-(methylcarbamoyl)phenyl)pyrazolo[1,5-a]pyridine-5-carboxamido)benzoate]
[4]
  half-life: 235 min
[5]
  washout: effect of 4 h exposure on parasite growth: does not affect parasite growth
[6]; 10 mg kg^−1 every 12 h, 7 days
  tolerability in calves: tolerated the full 7 day course of EDI048 treatment without compound-related abnormalities
[6]; P < 0.0001
  faecal consistency vs vehicle-treated calves: improved faecal consistency
[6]; P = 0.0062
  faecal oocyst shedding vs vehicle-treated calves: shed significantly fewer oocysts
[6]; calf model
  emergence of resistance during treatment: resistance did not emerge
[6]; post treatment
  time to signs of resolution of diarrhea: ≤ 48 h
[6]; up to 7 days
  recrudescence after cessation of treatment: No recrudescence of infection
[7]
  Plasma T1/2: > 120 min
[7]; Plasma T1/2, dog plasma
  half-life: > 240 min
[8]
  In vivo rat Comet assay: Negative^e
[9]; in vivo, po
  NOAEL at 14 days: 1000 mg/kg/day
[9]; plasma, oral, rat toxicity study
  Tmax: 30 min
[9]; [23]
  AUC(0-t): 11.1 ng·h/mL
  Tmax: 30 min
[9]; [24]
  AUC(0-t): 18.6 ng·h/mL
  Tmax: 30 min
[9]; plasma, po, 1000 mg/kg/day, Cmax, EDI048 1000 mg/kg/day, day 14
  Cmax: 4.13 ng/mL
[10]; [25]
  AUC: 0.668 µM·h
  Vd: 1.05 L/kg
  clearance: 66.7 mL/min/kg
  half-life: 25.8 min
[10]; [26]
  AUC: 0.0204 µM·h
  Cmax: 8.4 nM
  Tmax: 60 min
  bioavailability: 0.4%
[10]; mouse, oral 1 mg/kg
  Cmax: <LLOQ
[10]; mouse, oral 3 mg/kg
  Cmax: <LLOQ
[11]
  Permeability B–A: 7.92 / 12.9 / 1.62 ×10^−6 cm s^−1
[12]
  half-life: > 240 min
[13]; iv, 0.1 mg/kg
  AUC: 0.0779 µM·h
  Vd: 1.54 L/kg
  clearance: 45.7 mL/min/kg
  half-life: 33.6 min
[13]; po, 0.3 mg/kg
  AUC: 0.0118 µM·h
  Cmax: 5.2 nM
  Tmax: 45 min
  bioavailability: 5.6%
[14]
  CC50 at 96 h: 28.1 µM
[15]; both, beagle, dog, in vivo, po
  NOAEL at 14 days: 1000 mg/kg/day
[15]; both, beagle, dog, plasma, oral, dog toxicity study
  Tmax: ≤ 75 min
[15]; both, beagle, dog, plasma, po, 1000 mg/kg/day, EDI048 1000 mg/kg/day, day 1
  AUC(0-t): 459 ng·h/mL
[15]; both, beagle, dog, plasma, po, 1000 mg/kg/day, EDI048 1000 mg/kg/day, day 14
  AUC(0-t): 634 ng·h/mL
[15]; both, beagle, dog, plasma, po, 1000 mg/kg/day, Cmax, dog, EDI048 1000 mg/kg/day, day 14
  Cmax: 169 ng/mL
[15]; both, beagle, dog, plasma, po, 1000 mg/kg/day, dog, EDI048 1000 mg/kg/day, day 1
  Tmax: 57 min
[15]; both, beagle, dog, plasma, po, 1000 mg/kg/day, dog, EDI048 1000 mg/kg/day, day 14
  Tmax: 45 min
[15]; up to 1000 mg/kg/day
  cardiovascular findings in dogs: no EDI048-related cardiovascular findings
[16]
  half-life: 175 min
[17]
  concentration achieving maximum rate of parasite elimination: ≥ 27 nM
[18]
  IC50: > 50 µM
[19]
  logD: 2.7
  logP: 3.65
[20]
  IC50: 0.445 µM
  selectivity ATM over CpPI(4)K inhibition: > 100 fold
[21]
  half-life: > 240 min
[22]
  portal vein concentration relative to systemic levels: ~ 40 fold
